The list is not random: actives were taken first. Their share in the collection is about 2.8%.
Yeast lifespan up – extends the lifespan of yeast | 0.68% of 130,000 active | inhibition of the nicotinamide effect, % at 10 µM | S. cerevisiae growth with nicotinamide, OD615; deaD strain in restrictive glucose medium;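 active = inhibition above a set limit, placed 3 SD over the median of all compounds, cut at about 26% in these data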
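Assay system: DeaD-strain S. cerevisiae. Medium: CSMM-D glucose medium, restrictive. Reagent: nicotinamide, 1.5 mM, co-present with compound. Compound: 10 µM single point, 0.25% DMSO. Schedule: culture preincubation 4 h, compound exposure 48 h, both 30 °C. Detection: absorbance at 615 nm.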
TNAP inh hi DEA – TNAP (human) inhibition, high acceptor. P05186. purified TNAP, CDP-star luminescence, 1 M DEA. inhibition, % at 20 µM. 0.03% of 200,000 active. AID 1135;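 active = over 50% inhibition of tissue-nonspecific alkaline phosphatase at 20 µM in the single-dose screen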
Target sequence (P05186 whole entry, looked up): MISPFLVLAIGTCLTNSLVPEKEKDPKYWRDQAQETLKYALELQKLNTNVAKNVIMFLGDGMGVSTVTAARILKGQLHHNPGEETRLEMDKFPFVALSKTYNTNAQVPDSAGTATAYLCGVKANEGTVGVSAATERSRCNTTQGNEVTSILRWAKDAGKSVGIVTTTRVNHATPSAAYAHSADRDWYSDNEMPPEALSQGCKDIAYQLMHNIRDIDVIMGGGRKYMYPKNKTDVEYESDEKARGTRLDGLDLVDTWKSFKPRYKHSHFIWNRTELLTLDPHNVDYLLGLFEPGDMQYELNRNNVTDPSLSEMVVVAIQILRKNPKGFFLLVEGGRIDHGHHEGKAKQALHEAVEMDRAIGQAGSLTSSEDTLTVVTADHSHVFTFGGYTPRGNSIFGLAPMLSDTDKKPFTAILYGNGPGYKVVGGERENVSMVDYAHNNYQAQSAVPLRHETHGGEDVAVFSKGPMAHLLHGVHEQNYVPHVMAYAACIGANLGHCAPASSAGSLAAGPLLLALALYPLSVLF
TNAP inh noacc – inhibitors of human TNAP without phosphate acceptor; purified TNAP, CDP-star luminescence, 30 min; inhibition, % at 20 µM; 0.26% of 200,000 active; AID 1012;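 active = tissue-nonspecific alkaline phosphatase inhibition above about 50% at 20 µM in the single-dose screen, limit read from the data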
TNAP act hi DEA – activators of human TNAP at high phosphate acceptor concentration; 200,000 tested, under 10 active; purified TNAP, CDP-star luminescence, 1 M DEA, 30 min; active compounds read high; 0 = EDTA background, 1 = DMSO-only activity; P05186; activation factor at 20 µM; AID 1136;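 active = activation factor at least 2 at 20 µM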
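Measured by: Luminescent substrate turnover signal | Test system: Human TNAP | Input: TNAP 1/800 final | Dosing: 20 µM single point | Schedule: 30 min, room temperature | Controls: EDTA wells as negative control, DMSO wells as positive control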
RAM network inh – yeast RAM network inhibition; 1.8% of 190,000 active; inhibition, % at 50 µM; S. cerevisiae dse1pr::URA3 reporter, 5-FOA growth OD615, 2 d; analog-sensitive cbk1-as2 kinase mutant strain; AID 868;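 active = inhibition above a set limit, 3 SD over mean compound inhibition, cut at about 8.4% in these data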;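 also: inhibition rescues growth on 5-FOA so higher OD means more RAM inhibition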
BB579 growth dn – chemicals that inhibit yeast BB579 growth in restrictive medium (lifespan-shortening candidates); S. cerevisiae BB579 growth, OD615, 48 h; AID 804; 0.51% of 140,000 active; inhibition, % at 10 µM;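 active = inhibition above a set limit, 3 SD over the mean compound inhibition, cut at about 44% in these data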
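Test system: Saccharomyces cerevisiae DeaD strain BB579, replicative lifespan model yeast | Buffer or medium: Restrictive CSMM-D medium | Doses: One dose, 10 µM compound with 0.25% DMSO | Incubation: 48 h exposure, 30 °C | Detection: Culture absorbance at 615 nm | Control set: Amphotericin B at 10 µg/mL as positive control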
Each line names hits and unclear results; the compound was inactive in the other large screens.

Cc1cc(C)c(S(=O)(=O)c2ccccc2)c(OC(=O)c2ccc(Cl)cc2Cl)n1	Yeast lifespan up 52
NC(=O)CSc1nc(-c2ccccc2)c(-c2ccccc2)o1	RAM network inh 11.4 (no result: Yeast lifespan up)
Cc1ccc(C2NC(=O)CCC2[N+](=O)[O-])cc1 (stereo unspecified)	none (no result: Yeast lifespan up, BB579 growth dn)
O=c1c(Cl)c(Cl)cnn1Cc1ccc(F)cc1	none (no result: Yeast lifespan up, BB579 growth dn)
COC(=O)c1cc2sccc2n1Cc1nc(-c2cccc(Cl)c2)oc1C	none
CCOC(=O)c1cn(-c2nc(-c3ccc(Cl)cc3)cs2)c2c(F)c(N3CC(C)OC(C)C3)c(F)cc2c1=O (stereo unspecified)	none
Cc1cc(C)cc(Nc2nc3ccccc3c(=O)[nH]2)c1	none (no result: Yeast lifespan up, BB579 growth dn)
Oc1nc(Nc2cccc(Cl)c2)sc1/C=C1\C=Nc2ccccc21	none
Cc1ccc2c(c1)c1c3n2CCN(C(=O)CN2CCN(C)CC2)C3CCC1 (stereo unspecified)	none
O=C(CS(=O)c1ccc(C(F)(F)F)cc1[N+](=O)[O-])Oc1ccccc1 (stereo unspecified)	Yeast lifespan up 40
CC(=O)NCCCc1c[nH]c2ccc(Cl)cc12	none
CSc1nnc(Cc2sc(-c3ccccc3)nc2-c2ccccc2)o1	none
CC(C)OC(=O)c1c(NC(=O)CCC(=O)O)sc2c1CCCCC2	RAM network inh 8.5
COC(=O)c1sc(-c2ccccc2)cc1NC(=O)c1ccccc1	none
CC(Sc1nncs1)C(=O)NCC(=O)Nc1ccc(F)c(F)c1F (stereo unspecified)	none (no result: Yeast lifespan up, BB579 growth dn)
COc1ccc(-c2cc(C(=O)N3CCN(c4ncccn4)CC3)c3ccccc3n2)c(OC)c1	BB579 growth dn 59
CN1CCN(C(=S)c2ccc([N+](=O)[O-])cc2)CC1	none
Cc1ccc(NC(=O)c2c(C(F)(F)F)nn(C)c2SCc2cccc(C(F)(F)F)c2)cc1C	none
S=C1SCN(Cc2ccccn2)CN1Cc1ccco1	BB579 growth dn 52.3
N#Cc1cc(C(=O)c2cc(F)ccc2O)cn(-c2nccs2)c1=O	Yeast lifespan up 41
O=C(N/N=C/c1coc2ccccc2c1=O)c1ccccc1	none (no result: Yeast lifespan up, BB579 growth dn)
CCCn1c(-c2cccs2)nc2c1c(=O)[nH]c(=O)n2Cc1ccccc1	none (no result: Yeast lifespan up, BB579 growth dn)
Nc1ccc(C(=O)OCC(=O)Nc2ccc3c(c2)OCO3)cc1[N+](=O)[O-]	BB579 growth dn 98
Cc1ccc(C(=O)/C=C\C(=O)c2ccc(C)cc2)cc1	Yeast lifespan up 65
Cc1ccc(CN(CC(=O)NC2CCCC2)C(=O)CSc2nnc(COc3ccccc3)o2)cc1	RAM network inh 8.7 (no result: Yeast lifespan up)
COC(=O)[C@H](C)[C@@H]1C[C@@]1(C)[C@@H](NC(=O)OCc1ccccc1)c1ccccc1	RAM network inh 8.6
Cc1c(-c2cccc(Cl)c2)nc2ccccc2c1C(=O)OC/C(O)=C(\C#N)c1nc2ccccc2[nH]1	RAM network inh 10.6 (no result: Yeast lifespan up, BB579 growth dn)
Cc1ccc(/C=C/C(=O)O)cc1S(=O)(=O)Nc1ccc2c(c1)OCO2	RAM network inh 8.8 (no result: Yeast lifespan up, BB579 growth dn)
COc1ccc([N+](=O)[O-])cc1NC(=O)c1ccc(-n2nc(C)cc2C)cc1	none (no result: Yeast lifespan up, BB579 growth dn)
CCOc1cc(/C=C2\CCCC(C(=O)C(F)(F)F)=C2O)ccc1O	RAM network inh 9.1
O=c1c2cccc3c2c(nn1CN1CCOCC1)-c1ccccc1-3	BB579 growth dn 93
CCOC(=O)c1ccc(NC(=O)C(=O)NCc2ccco2)cc1	none (no result: Yeast lifespan up, BB579 growth dn)
Cc1cccc(C2(c3cccc(C)c3)OC(=O)c3ccccc32)c1	RAM network inh 9.0
CC1(C(=O)O)CCC(C(=O)N2CCCCC2)C1(C)C (stereo unspecified)	none (no result: Yeast lifespan up, BB579 growth dn)
O=[N+]([O-])c1ccc(N/N=C/c2ccc(O)c(O)c2O)c(S(=O)(=O)N2CCOCC2)c1	none (no result: Yeast lifespan up, BB579 growth dn)
CCC(C)(C(=O)Nc1ccccc1C)N(C(=O)CNC(C)=O)c1ccccc1C (stereo unspecified)	none
Cn1c(=O)c2c(nc(Br)n2Cc2ccccc2Cl)n(C)c1=O	none
CS(=O)(=O)n1nc(C(=O)N2CCOCC2)nc1N	none
O=C(Nc1cccnc1)c1c(O)c2cccc3c2n(c1=O)CC3	Yeast lifespan up 62.2
O=c1cc(-c2c(F)c(F)c(F)c(F)c2F)oc2c(F)c(F)c(F)c(F)c12	Yeast lifespan up 106

Screening data: PubChem, several laboratories
